# Source: PubChem BioAssay
# M1 ag: M1 muscarinic receptor agonism; CHO-M1 cells, Fluo-4 calcium fluorescence, agonist mode; active compounds read high; AID 626; hit rate 3% among 64,000; B-score at 10 µM;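 active = fluorescence rise, raw or as B-score row- and column-corrected plate score, outside the 99.7% band of its plate's samples, either direction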
# mHtt clearance: mutant huntingtin protein clearance; inhibition, % at 1.5 µM; HeLa Exon1htt(103Q)mCFP, aggregate imaging; zero = plate's median compound well; hit rate 0.42% among 47,000; AID 853;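 active = inhibition of aggregate fluorescence above about 70%, also judged a hit by eye on the cell image, limit read from the data, passing the limit was not always enough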;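 also: cells exposed to compound for three days before fixation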
# SF-1 act: activators of human nuclear receptor SF-1. AID 522. Q13285. hit rate 1.9% among 65,000. activation, % at 10 µM. CHO-K1 Gal4-SF-1 LBD luciferase reporter; % increase over DMSO SF-1-specific signal;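 active = activation above the mean activation of all tested compounds plus 3 SD, cut at about 50% in these data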
#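 Test system: CHO-K1 cells with Gal4–hSF-1 LBD chimera plus Gal4-driven luciferase; Input: 4,000 cells/well; Compound: 10 µM only; Times: 20 h compound treatment, 37 °C; Measured by: steady-glow luciferase luminescence, read after 15 min reagent incubation; Measure: percent activation versus DMSO; Control set: DMSO and mock-transfected background; Replicates: one test per compound.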
# M1 antag: antagonists of rat M1 muscarinic receptor; CHO-M1 cells, Fluo-4 calcium, ACh EC80 antagonist mode; active compounds read low; B-score at 10 µM; hit rate 3.4% among 64,000; AID 628;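 active = calcium fluorescence response, raw or row-and-column corrected B-score, differing from the plate sample mean either way at a set confidence level, mostly lower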
# RORA act: RORA (human) activation | AID 560 | activation, % at 10 µM | hit rate 1.5% among 65,000 | CHO-K1 Gal4-RORA LBD luciferase reporter, luminescence; percent increase over mock-subtracted basal signal;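 active = activation above the mean of all tested compounds plus 3 SD, cut at about 49% in these data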;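 also: 0% = DMSO-treated RORA cells and 100% = added signal equal to DMSO minus mock-transfected cells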
# Target sequence (P35398 whole entry, looked up, the tested form may be a part): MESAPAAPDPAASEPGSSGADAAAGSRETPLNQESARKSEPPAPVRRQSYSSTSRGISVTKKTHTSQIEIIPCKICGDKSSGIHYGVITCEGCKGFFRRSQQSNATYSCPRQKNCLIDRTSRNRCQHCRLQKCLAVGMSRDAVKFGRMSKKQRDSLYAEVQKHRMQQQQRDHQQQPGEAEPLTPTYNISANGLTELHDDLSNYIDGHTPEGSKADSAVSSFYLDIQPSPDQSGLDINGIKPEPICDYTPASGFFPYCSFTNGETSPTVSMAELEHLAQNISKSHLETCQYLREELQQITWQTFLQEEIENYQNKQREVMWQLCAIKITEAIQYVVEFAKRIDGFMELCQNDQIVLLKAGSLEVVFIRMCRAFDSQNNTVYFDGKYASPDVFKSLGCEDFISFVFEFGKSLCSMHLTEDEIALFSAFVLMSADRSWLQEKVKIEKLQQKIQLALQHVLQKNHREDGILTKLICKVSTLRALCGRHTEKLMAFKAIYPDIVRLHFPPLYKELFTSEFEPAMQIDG
# D1 allo mod: allosteric modulators of human D1 dopamine receptor; hit rate 5.9% among 58,000; HEK293 D1, CRE-luciferase, dopamine EC30 potentiation; actives deviate in either direction; P21728; B-score at 10 µM;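 active = luminescence count or its row- and column-corrected plate score outside the 99.7% band of the plate's sample wells, on either side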
# * marks the source's active call; other numbers are inactive results; ? = inconclusive; . = no result given. The list is not random: actives were taken first. Their share in the collection is about 11%.
SMILES,M1 ag,mHtt clearance,SF-1 act,M1 antag,RORA act,D1 allo mod
CCn1cnc2cc(NCc3ccc(C)cc3)ccc21,-0.344,.,50.3*,-1.76,44.1,-0.306
CCOC(=O)c1ccc(NC(=O)CCC(CC)C(=O)O)cc1 (centres undefined),-0.99,.,7.3,0.252,-4.5,.
COc1ccc(C(=O)NC(=O)Nc2cc(C)ccn2)cc1,0.139,12.7,-88.8,0.974,-69.6,-5.98*
Cc1cccn2c(=O)c3cc(C(=O)NC(C)C)c(=N)n(Cc4ccncc4)c3nc12,.,.,-6.0,.,1.8,-0.373
Cc1cc(C(=O)Nc2ccccn2)cs1,0.584,.,62.2*,0.527,55.9*,-3.77*
CC(C)CCNC(=O)c1nnc(Cc2ccc(Cl)cc2)o1,.,10.9,.,.,.,.
CC(=O)Nc1ccc(-c2nc3c(C)cccc3[nH]2)cc1,0.195,.,99.2*,0.0769,-4.5,-1.24
CCOC(=O)c1c(C)noc1CP(=O)(c1ccccc1)c1ccccc1,.,-52.2,6.4,.,-3.8,.
CCCCn1c2nc3ccccc3nc2c2c(=N)oc(C)nc21,3.95*,.,11.7,-0.199,21.6,6.58*
O=C(CCC1CCCC1)c1c(O)c2ccccc2oc1=O,8.17*,.,26.4,-2.08*,23.2,-3.15*
CC(=O)c1cccc(NC(=O)NCc2ccccn2)c1,3.1*,45.0,56.4*,1.14,22.1,-1.38
COCCSc1ccccc1C(=O)Nc1cc(C)on1,0.762,74.8*,2.9,0.284,4.4,0.0721
COc1ccc(-c2nnc(SCC(=O)c3cccs3)o2)cc1,-0.34,.,41.9,0.491,49.8*,-0.177
CCOn1c(=O)c(-c2ccc(Cl)cc2)[n+]([O-])c2ccccc21,.,11.2,.,.,.,.
COc1cc(C(=O)Nc2cc(C)ccn2)cc(OC)c1OC,-0.214,?,-12.8,-0.00996,-20.9,1.67
COc1cccc(-n2c(Cc3cc(=O)[nH]c(=O)[nH]3)nnc2SCC(=O)N2CCCC2)c1,-1.89,15.2,14.5,-0.172,-4.8,0.506
CC(=O)Nc1c(C(=O)c2ccccc2)oc2ccccc12,0.0382,.,-10.5,0.00638,-7.0,6.01*
CCCN1CCN(c2ncnc3c2nnn3Cc2ccccc2)CC1,-1.99e-05,-69.7,32.7,-0.841,21.3,0.21
Cc1cc(C)n(-c2ccc(C(=O)NCc3cccs3)cc2)n1,1.02,.,3.0,-0.0193,-0.1,0.773
CC(C)C(NS(=O)(=O)c1cccs1)C(=O)NCc1ccc2c(c1)OCO2 (centres undefined),0.731,.,-4.9,-0.0219,2.8,0.383
CN1CCN(C(=O)CN(c2cccc(Cl)c2)S(=O)(=O)c2ccccc2)CC1,1.54,13.7,-6.5,-1.88,48.0,-1.1
CC1CCCC(C)N1C(=O)c1cc(-c2ccc(Cl)c(Cl)c2)on1 (centres undefined),0.526,-35.9,26.3,0.378,76.0*,0.0118
O=C(CSc1nnc(-c2cccs2)o1)c1cccs1,-1.68,26.8,97.6*,0.143,27.0,-0.291
CCOC(=O)N1CCC(N2CC34C=CC(O3)C(C(=O)O)C4C2=O)CC1 (centres undefined),0.731,-21.7,-3.6,-0.574,-11.6,-0.0206
c1ccc(-n2nc3c(ccc4cnnc43)[nH]2)cc1,1.36,-3.3,35.8,-0.393,54.7*,-0.212
SMILES,M1 ag,mHtt clearance,SF-1 act,M1 antag,RORA act,D1 allo mod
CCC(=O)NC(Nc1ncc(C)s1)(C(=O)OC)C(F)(F)F (centres undefined),.,70.2*,.,.,.,.
COC(=O)c1nn(-c2ccccc2)c(Cl)c1/C=N/OCc1ccc(Cl)cc1Cl,.,8.5,.,.,.,.
CCSc1nnc(-c2ccc(OC)cc2)o1,0.953,-55.0,24.4,0.279,89.7*,-0.901
CC1(C)CC(=O)c2cc(OCC(=O)NCCN3CCCc4ccccc43)ccc2O1,0.796,.,6.0,-0.0122,4.5,0.0465
O=C(NCc1ccco1)C(c1cccs1)N(C(=O)C1COc2ccccc2O1)c1cccc(O)c1 (centres undefined),2.18,13.1,8.2,-1.56,5.7,.
Cc1ccc(-n2nc(-c3ccc(N)cc3)cc2N)cc1,-0.715,.,47.0,0.97,30.7,-1.42
CCN(CC)c1ccc2c(C)c(-c3ccc(N)cc3)c(=O)oc2c1,0.505,.,46.2,0.874,22.4,-0.00672
NC(=O)Cc1c[nH]c2cccc(O)c12,-1.16,.,-7.0,-0.233,6.2,-0.233
Cc1nc2nc(-c3ccccc3)nn2c(C)c1Cl,1.71,57.5,102.6*,-0.00961,77.0*,0.141
CN1CCCN(C(=O)Cc2c(Cl)cccc2Cl)c2nc3ccccc3nc21,-0.499,28.4,-13.6,0.185,-9.7,3.73
O=C(Nc1ccc(Br)c(Cl)c1)c1ccco1,-1.71,-14.8,91.6*,-0.483,76.0*,-0.715
COc1ccc(C)cc1S(=O)(=O)N(CC(=O)N1CCCC1)c1ccccc1,1.13,9.1,-2.4,0.536,-1.9,-0.528
Cc1ccc(-c2nc(-c3ccccn3)no2)cc1Cl,-0.564,.,-85.8,-0.107,-80.7,-4.42*
Cn1c(CN2CCCC2)nc2cc(NC(=O)Nc3ccccc3)ccc21,0.223,.,26.3,-1.57,28.7,-2.51
Cc1cc(C)cc(OCc2nnc(SCC(=O)N3CCN(c4ccccc4)CC3)o2)c1,1.76,12.8,-0.4,-0.795,-1.1,0.122
COc1ccc(N2C(=O)C3CCCN3C2c2ccc(C)o2)cc1Cl (centres undefined),-0.132,47.4,3.2,-0.297,6.8,0.687
Nn1c(=O)c2ccccc2n2c(SCc3ccccc3)nnc12,-0.239,80.4*,-17.1,0.316,-21.3,0.258
CCCC(=O)Nc1c2c(nn1-c1ccc(C)cc1C)CSC2,0.124,17.5,9.8,0.176,-26.3,-0.0515
COc1ccc(NC2=NC3(CCCCC3)N=C(N)N2)cc1,0.366,.,-9.4,-0.0225,1.0,-1.78
CCOC(=O)c1oc2c(CN3CCN(C)CC3)c(O)ccc2c(=O)c1-c1ccccc1OC,0.868,15.2,28.0,0.805*,3.8,1.67
O=C(Cn1cnc2ccccc21)OCC(=O)N1CCCc2ccccc21,-2.38*,.,-5.7,-0.197,-6.6,-0.162
O=S(=O)(NCCn1ccc2ccccc21)c1ccccc1,.,41.0,.,.,.,.
COc1ccccc1N(CC(O)CN1C(=O)NC(C)(C)C1=O)S(=O)(=O)c1ccc(C)cc1 (centres undefined),0.898,37.8,-5.5,0.463,-13.9,0.791
CCOc1ccc2[nH]c(=O)c(CN(Cc3nnnn3Cc3ccco3)C3CCCCC3)cc2c1,3.64*,2.8,10.3,-1.49,2.5,.
NCCCCCc1nnc(SCc2ccc(Cl)c(Cl)c2)o1,.,29.8,.,.,.,.
SMILES,M1 ag,mHtt clearance,SF-1 act,M1 antag,RORA act,D1 allo mod
O=C(Nc1cccnc1)C1(c2ccc(Cl)cc2)CCCC1,.,-67.0,.,.,.,.
Cc1ccc(Cl)c(OCC(=O)Nc2ccc3c(c2)OCCO3)c1,4.32*,-2.7,34.3,-0.308,21.4,-0.783
CN(C(=O)c1ccco1)c1nnc(C23CC4CC(CC(C4)C2)C3)s1,-0.00556,.,75.7*,0.419,60.9*,3.12
COc1ccc2nc(-c3ccccc3)[nH]c2c1,0.495,.,4.6,0.774,0.1,-5.27*
CCOC(=O)c1c(C)n(C)c2ccc(OCC(O)Cn3c(C)nc4ccccc43)cc12 (centres undefined),2.15*,23.6,3.3,-1.37,-1.5,-0.287
Cc1ccccc1-c1noc(-c2ccc(O)cc2)n1,-0.924,.,33.4,0.173,100.7*,-1.36
CC1(C)Cc2nc3sc4c(=O)n(CC(=O)NCc5ccco5)cnc4c3cc2CO1,-0.358,.,62.1*,-0.32,39.5,0.146
